Screening results (PubChem BioAssay)
This is a sample that favours compounds with a hit; in the whole collection about 3.5% have one here.
MrgX1 allo act: positive allosteric modulators of MrgX1, primary screen, HEK293 cells, Fluo-4 calcium flux | FDSS; stronger effect = higher value | B-score at 10 µM | 0.63% of 310,000 active;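 active = plate-corrected calcium response at least 3 library SD above typical, normal starting fluorescence, not activating the receptor alone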;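 note: compound read alongside a low EC10 to EC30 dose of BAM8-22 agonist; peak minus trough fluorescence over baseline measured at the second addition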
Target sequence (Q96LB2 whole entry, looked up): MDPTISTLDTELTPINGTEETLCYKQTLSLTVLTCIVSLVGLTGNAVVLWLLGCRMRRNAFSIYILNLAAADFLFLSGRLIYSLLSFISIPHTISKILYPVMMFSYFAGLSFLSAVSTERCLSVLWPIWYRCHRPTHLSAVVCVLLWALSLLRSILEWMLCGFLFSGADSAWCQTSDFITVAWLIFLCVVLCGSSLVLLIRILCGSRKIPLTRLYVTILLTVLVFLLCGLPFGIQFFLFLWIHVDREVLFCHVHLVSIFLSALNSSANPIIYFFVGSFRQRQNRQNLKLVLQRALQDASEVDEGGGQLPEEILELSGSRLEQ
MrgX1 antag: antagonists of human MrgX1 receptor, primary screen, HEK293 cells, Fluo-4 calcium flux; Mas-related G-protein coupled receptor member X1 (Homo sapiens), Q96LB2; BAM8-22 antagonism; stronger effect = lower value; B-score at 10 µM; 1.3% of 310,000 active;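 active = calcium-response B-score plate-corrected more than 3 library SD below zero, starting fluorescence within 5 deviations, no agonist response on first addition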;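 note: peak minus trough fluorescence over baseline after final BAM8-22 challenge near maximal dose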
RGS4 inh: RGS4 inhibitors, primary screen, cell-based, HEK293 M3R inducible RGS4, calcium flux. Regulator of G-protein signaling 4 (Homo sapiens), P49798. Fluo-4 calcium flux; stronger effect = higher value; triggered by carbachol at its EC20. 0.45% of 310,000 active. B-score at 10 µM;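 active = B-score, a plate-corrected calcium signal, over three deviations above library mean, with baseline fluorescence within five deviations of library mean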;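 note: RGS4 expression induced by doxycycline in cells with stable M3 receptor; B-score is computed from the integrated fluorescence ratio over baseline after carbachol; higher B-score means a larger calcium signal and so more RGS4 inhibition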
Target sequence (P49798 whole entry, looked up): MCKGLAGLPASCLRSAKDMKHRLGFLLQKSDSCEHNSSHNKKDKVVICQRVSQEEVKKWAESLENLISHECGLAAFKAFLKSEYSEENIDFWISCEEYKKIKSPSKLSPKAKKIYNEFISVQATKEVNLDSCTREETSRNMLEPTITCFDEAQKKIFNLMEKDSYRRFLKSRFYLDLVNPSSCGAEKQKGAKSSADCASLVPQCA
MrgX1 ag: agonists of human MrgX1 receptor, primary screen, HEK293 cells, Fluo-4 calcium flux; Mas-related G-protein coupled receptor member X1 (Homo sapiens), Q96LB2; Fluo-4 calcium fluorescence, agonist mode; stronger effect = higher value; B-score at 10 µM; 0.44% of 310,000 active; AID 588627, 2011;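 active = calcium response B-score plate-corrected fluorescence ratio at least 3 library SD, with starting fluorescence B-score inside 5 SD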
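System – MrgX1-expressing HEK293 cells · Incubation – cells plated overnight, dye loaded 0.5 h 37 °C, 0.5 h room temperature · Technique – kinetic Fluo-4 NW fluorescence of intracellular calcium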
RGS4 act: RGS4 potentiators or activators, primary screen, cell-based, HEK293 M3R inducible RGS4, calcium flux | carbachol calcium flux Fluo4; stronger effect = lower value | B-score at 10 µM | 0.92% of 310,000 active | AID 463111, 2010;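 active = B-score of the integrated calcium signal more than 4 SD below the library mean, with starting fluorescence not abnormally high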;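 note: negative B-score means reduced calcium response which marks RGS4 activation or potentiation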
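test system = M3R-expressing HEK293 line, RGS4 induced by doxycycline | probe or stimulus = carbachol at ECmax as muscarinic agonist stimulus | timing = dye loading 30 min 37 °C, buffer rest 30 min RT | signal = calcium dye Fluo4 fluorescence | evaluation = B score from integrated fluorescence ratio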
MrgX1 antag conf: MrgX1 receptor antagonists, duplicate retest, confirmation, HEK293 cells, Fluo-4 calcium flux. BAM8-22 calcium flux; stronger effect = lower value. remaining BAM8-22 calcium response % of control (stronger effect = lower value), % at 10 µM. shares compounds with MrgX1 antag. 19% of 2,300 active;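 active = remaining agonist calcium response no higher than 100% minus 3 SD of agonist-only control wells, with starting fluorescence near control levels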;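 note: agonist BAM8-22 given at a near maximal EC90 to ECmax level; peak minus minimum fluorescence divided by baseline after agonist addition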
HEK293 Ca flux: nonspecific calcium signal in parental HEK293, confirmation, counter-screen for MrgX1 antagonist project, parental HEK293 cells, Fluo-4 calcium flux | AID 624111, 2012 | shares compounds with MrgX1 antag | fluorescence ratio F(max-min)/F0 at 10 µM | 2% of 4,000 active | Fluo-4 calcium fluorescence, FDSS;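 active = duplicate-averaged calcium fluorescence ratio at least three times the standard deviation of buffer wells, a nonspecific response in parental cells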
HEK293 Ca counter: calcium response in parental HEK293 cells, primary screen, counter-screen for MrgX1 allosteric activator project, cell-based, Fluo-4 calcium flux, duplicate; AID 624114, 2012; Fluo-4 fluorescence ratio; stronger effect = higher value; 0.4% of 4,000 active; fluorescence ratio F(max-min)/F0 at 10 µM; shares compounds with MrgX1 antag;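 active = calcium fluorescence ratio, averaged over duplicates, at least 3 SD of the buffer-well ratio, meaning a nonspecific response in receptor-free cells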;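 note: untransfected parental HEK293 lacking MrgX1 used as counterscreen for MrgX1 allosteric activators; fluorescence change taken during the second addition on a kinetic imager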
HEK293 Ca cntr2: calcium response in parental HEK293 cells, primary screen, counter-screen for MrgX1 agonist project, cell-based, Fluo-4 calcium flux, duplicate, agonist mode. shares compounds with MrgX1 antag. Fluo-4 calcium fluorescence (FDSS); stronger effect = higher value. fluorescence ratio F(max-min)/F0 at 10 µM. 8.7% of 4,000 active;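 active = calcium fluorescence ratio at least three times the spread of buffer wells, meaning a non-specific response in parental cells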
An asterisk follows results filed as active.

What do the screens show for `COc1ccccc1C(=O)NC1CCCCCCC1`?
MrgX1 allo act: inactive; MrgX1 antag: -11*; RGS4 inh: inactive; MrgX1 ag: inactive; RGS4 act: inactive; MrgX1 antag conf: inactive; HEK293 Ca flux: inactive; HEK293 Ca counter: inactive; HEK293 Ca cntr2: inactive

How did S=C(Nc1ccccc1)Nc1cccc(Br)c1 do in these assays?
MrgX1 allo act: inactive; MrgX1 antag: -5.4*; RGS4 inh: inactive; MrgX1 ag: inactive; RGS4 act: inactive; MrgX1 antag conf: 63%*; HEK293 Ca flux: inactive; HEK293 Ca counter: inactive; HEK293 Ca cntr2: inactive

What do the screens show for `CC(=O)c1cccc(NC(=O)C2CC(=O)N(CCc3ccccc3)C2)c1` (stereo not drawn)?
MrgX1 allo act: inactive; MrgX1 antag: -5.2*; RGS4 inh: inactive; MrgX1 ag: inactive; RGS4 act: inactive; MrgX1 antag conf: inactive; HEK293 Ca flux: inactive; HEK293 Ca counter: inactive; HEK293 Ca cntr2: inactive

What do the screens show for `O=C(Nc1ccc(S(=O)(=O)Nc2ncccn2)cc1)c1ccc2ncsc2c1`?
MrgX1 allo act: inactive; MrgX1 antag: -5*; RGS4 inh: inactive; MrgX1 ag: inactive; RGS4 act: inactive; MrgX1 antag conf: 73%*; HEK293 Ca flux: inactive; HEK293 Ca counter: inactive; HEK293 Ca cntr2: inactive

What do the screens show for `CCOC(=O)CSc1nnc(CNC(=O)c2cccc(C)c2)n1C`?
MrgX1 allo act: inactive; MrgX1 antag: inactive; RGS4 inh: inactive; MrgX1 ag: inactive; RGS4 act: inactive

How did CCOC(=O)C1CN(S(=O)(=O)c2ccc(C)cc2)c2cc(S(=O)(=O)CC)ccc2O1 (stereo not drawn) do in these assays?
MrgX1 allo act: inactive; MrgX1 antag: -4.8*; RGS4 inh: inactive; MrgX1 ag: inactive; RGS4 act: inactive; MrgX1 antag conf: inactive; HEK293 Ca flux: inactive; HEK293 Ca counter: inactive; HEK293 Ca cntr2: inactive

Results for Cc1c(N=Cc2ccc(O)c(Br)c2)cccc1[N+](=O)[O-] ?
MrgX1 allo act: inactive; MrgX1 antag: inactive; RGS4 inh: inactive; MrgX1 ag: inactive; RGS4 act: inactive

What do the screens show for `O=C(COc1ccc(Br)cc1)N(Cc1ccccc1)c1ccccn1`?
MrgX1 allo act: inactive; MrgX1 antag: inactive; RGS4 inh: inactive; MrgX1 ag: inactive; RGS4 act: inactive

What do the screens show for `COc1ccc(NC(=O)CSc2ccccn2)cc1OC`?
MrgX1 allo act: inactive; MrgX1 antag: -4.8*; RGS4 inh: inactive; MrgX1 ag: inactive; RGS4 act: inactive; MrgX1 antag conf: inactive; HEK293 Ca flux: inactive; HEK293 Ca counter: inactive; HEK293 Ca cntr2: inactive

How did Cc1cccc(N2CCN(C3CCCCC3NS(=O)(=O)c3ccccc3)CC2C)c1 (stereo not drawn) do in these assays?
MrgX1 allo act: inactive; MrgX1 antag: inactive; RGS4 inh: inactive; MrgX1 ag: inactive; RGS4 act: inactive
